Assay outcomes deposited in PubChem BioAssay by several laboratories.
In the library only some 1.3% were active in any assay of this set; here they are far more common.
core dimer inh = blocks dimerization of HCV core protein | inhibition, % at 5 µM | AID 1899 | TR-FRET GST/Flag-core106 dimerization, 1536-well | actives 0.33% (n = 300,000);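 active = inhibition above the mean of all tested compounds plus 3 SD, set per screening campaign, cut at about 45% in these data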
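assay system = GST-tagged and Flag-tagged HCV core protein residues 1-106 | controls = unlabelled core106 and no-GST-core106 wells | incubation = compound-protein-antibody incubation 4 h at 22.5 °C | probe or stimulus = Eu donor and XL665 acceptor anti-tag antibodies | read-out = % inhibition based on acceptor/donor emission ratio | signal = TR-FRET 671 and 617 nm emission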
Tb MetRS inh = blocks T. brucei methionyl-tRNA synthetase activity. inhibition, % at 11.9 µM. purified T. brucei MetRS, ATP depletion, Kinase-Glo luminescence. AID 624268. actives 0.4% (n = 360,000);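 active = inhibition above a per-plate cutoff of the control wells' mean inhibition plus 3 SD, cut at about 5.5% in these data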
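Material – parasite MetRS enzyme · Medium – HEPES-MgCl2-KCl buffer plus DTT, spermine, BSA, pyrophosphatase · Reagent – ATP, methionine and E. coli bulk tRNA substrates · Times – 15 min enzyme-compound preincubation, 2 h reaction, 10 min detection, 25 °C · Measured by – luminescence of leftover ATP · Evaluation – percent inhibition relative to median high and low control wells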
Lipid droplet = modulators of hepatic lipid droplet formation | AML12 mouse hepatocytes, oleate lipid droplets, BODIPY imaging | inhibition, % at 6.5 µM | actives 0.4% (n = 240,000) | AID 1656;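 active = lipid droplet intensity inhibited by at least 50%, with more than 500 cells counted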
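Test system: AML12 mouse liver cells; schedule: overnight exposure; technique: high-content imaging of BODIPY-stained droplets and DAPI nuclei; read-out: % inhibition of corrected integrated BODIPY droplet signal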
HCV NS3 hel inh = inhibitors of Hepatitis C virus NS3 helicase; actives 0.56% (n = 290,000); AID 1800; NS3 helicase DNA unwinding, Cy5 molecular beacon fluorescence; inhibition, % at 10.9 µM;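 active = inhibition above the mean of all tested compounds plus 3 SD, set per campaign, cut at about 35% in these data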
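assay system = NS3 helicase fragment of HCV | buffer or medium = MOPS pH 6.5, MgCl2, DTT, Tween20, BSA | timing = 60 min unwinding reaction at 25 °C after ATP addition | signal = Cy5 beacon fluorescence read at start and 1 h | read-out basis = % inhibition of unwinding | control set = low DMSO, high thioflavine S at 110 µM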
Lipid drop inh = confirmation of inhibitors of hepatic lipid droplet formation; shares compounds with Lipid droplet; AML12 mouse hepatocytes, BODIPY lipid droplet imaging; droplets induced with 100 µM oleic acid; inhibition, % at 5.2 µM; actives 65% (n = 870); AID 463183;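 active = inhibition of lipid droplet metric at least 50%, with more than 300 cells in each of four replicates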
AML12 cytotox = AML12 hepatocyte cytotoxicity (counter-screen) | shares compounds with Lipid droplet | AML12 mouse hepatocytes, DAPI nuclear morphology cytotoxicity imaging; hits give high values; cells fed 100 µM oleate overnight | z-score at 5 µM | actives 3% (n = 870); in the data active = z-score above about 6.3;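 also: compound exposure lasted overnight at 37 °C before fixation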
AML12 tox conf = confirmation of cytotoxicity in AML12 mouse hepatocytes; 530 tested, under 10 active; cytotoxicity, % at 50 µM; shares compounds with Lipid droplet; AID 463219; AML12 mouse hepatocyte viability, ATP luminescence; cells loaded with 100 µM oleic acid;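 active = cytotoxicity above 50% in each of four replicates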;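 also: compound exposure lasted overnight at 37 °C before the ATP read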
Hits are given with their value; . = inactive; / = not tested or not shown.

SMILES	core dimer inh	Tb MetRS inh	Lipid droplet	HCV NS3 hel inh	Lipid drop inh	AML12 cytotox	others
COc1ccc(C)cc1NC(=O)CCC(=O)Nc1ccc2nc(N3CCN(C)CC3)cc(C)c2c1	.	/	105	.	104	.	AML12 tox conf=.
CCCN1Cc2cccc(C(=O)Nc3ccc4c(c3)OCO4)c2C1=O	.	.	.	.	/	/
Clc1ccccc1CN(Cc1ccco1)Cc1nnnn1C1CCCC1	.	.	68	.	.	.
C[C@H]1CN([C@@H](C)CO)C(=O)c2cc(Br)cnc2O[C@@H]1CN(C)S(=O)(=O)c1cn(C)cn1	/	.	/	/	/	/
Cc1ccc2nc(=O)c(NNc3ccccc3)cnc2c1	.	.	51.7	.	.	.	AML12 tox conf=.
COc1ccc(Cl)c(NC(=O)C/C(C)=N/NC(=O)CCc2ccccc2)c1	.	.	122.2	.	98.9	.	AML12 tox conf=.
CCC1=NN=C(c2ccc(F)cc2)C(c2c[nH]c3ccccc23)N1O (stereo not drawn)	.	.	65	.	.	.
O=C1NC(Cc2ccc(O)cc2)c2nc3ccc(F)cc3c(=O)n2-c2cc3ccccc3cc21 (stereo not drawn)	/	.	/	/	/	/
CC(C)CCNC(=O)c1cc(-c2ccco2)nc2ccccc12	.	.	.	.	/	/
Cc1ccc(C)c(NC(=O)c2cc([N+](=O)[O-])cc([N+](=O)[O-])c2)c1	.	.	.	.	/	/
CCCCc1ccc(NC(=O)CSc2nnc(C)c(=O)n2N)cc1	.	.	81.2	.	106.5	.	AML12 tox conf=.
O=[N+]([O-])c1ccccc1N/N=C\c1ccccc1F	.	.	.	.	/	/
COc1ccc(S(=O)(=O)N(c2onc(C)c2Cl)S(=O)(=O)c2ccc(OC)cc2)cc1	.	.	59.6	.	.	.
CC(C)NC(=O)C1(C)CSCC(=O)N1Cc1cccc(F)c1 (stereo not drawn)	/	.	/	/	/	/
O=C(CNCCC1=CCCCC1)Nc1ccccc1N1CCCCC1	.	.	103.0	.	.	.
CCCCn1c(=NC(=O)c2ccco2)c(C(=O)OCC)cc2c(=O)n3ccccc3nc21	.	.	/	.	/	/
COc1ccc(CN2C[C@H](O)COC[C@@H]3O[C@H](CC(=O)NCc4ccncn4)CC[C@H]32)cc1	/	.	/	/	/	/
CCCC/C=C1/CCC(CN(C)C)C1=O (stereo not drawn)	/	.	/	/	/	/
CCOC(=O)/C(C(=O)Nc1ccccc1Cl)=C1/NC(C)(C)Cc2ccccc21	.	.	52.9	.	.	.
COc1cc(C=CC(=O)N2CCN(CC(=O)N3CCCC3)CC2)cc(OC)c1OC	/	.	/	/	/	/
CCCOc1ccc(OCCOCCN2CCc3ccccc3C2)cc1	.	.	/	.	/	/
COC/C=C/C1=CC2=CC(=O)C(C)(OC(=O)c3cnc4ccccc4n3)C(=O)C2=CN1c1ccccc1 (stereo not drawn)	.	/	.	/	/	/
Cc1cc(OCC(=O)NC2CC2)c2c(C)cc(=O)oc2c1	.	.	61.1	.	.	.
CCOc1ccc2ccccc2c1/C=N/NC(=O)CNC(=O)C(c1ccccc1)c1ccccc1	.	.	82	.	92	.	AML12 tox conf=.
CCn1cc(CCCC(=O)NCc2ccccc2OC)c2ccccc21	/	.	87.8	.	100.4	.	AML12 tox conf=.
O=C1CN(C(=O)Cn2ncc(Cl)c(Cl)c2=O)c2ccccc2N1	/	.	126.3	.	.	.
COc1ccc(S(=O)(=O)Nc2cc(SCC(=O)O)c(O)c3ccccc23)cc1	.	.	.	.	/	/
O=C1CN(C(=O)COc2ccc(Cl)c(Cl)c2)c2ccccc2N1	/	.	/	/	/	/
COC(=O)C1=C(C(=O)OC)SC2(S1)C(C(=O)OC)=C(C(=O)OC)SC1=C2c2cc(C)ccc2NC1(C)C	.	.	.	.	/	/
O=[N+]([O-])c1ccccc1N/N=C\c1ccccc1Cl	.	.	59	.	.	.
